The results in this text go back to ChEMBL document CHEMBL4004837, “Synthesis and Characterization of Urofuranoic Acids: In Vivo Metabolism of 2-(2-Carboxyethyl)-4-methyl-5-propylfuran-3-carboxylic Acid (CMPF) and Effects on in Vitro Insulin Secretion” (J Med Chem, 2017).

A short description of data set [1]: Initial plasma concentration in mouse at 6 mg/kg, iv. Type of data set: ADME, organism-based.
A short description of data set [2]: Clearance in mouse at 1 mg/kg, iv. Format: ADME, organism-based. To be noted: in vivo.
Data set [3] in a line: Drug metabolism in CD1 mouse adipose assessed as loss of C2 carboxyl during fragmentation at 6 mg/kg, ip dosed once daily for 3 days followed by dosing of 1:1 mixtures of 2-(2-Carboxyethyl)-4-methyl-5-(1-propyl-1-13C)furan-3-carboxylic Acid and test compound on day 4 and 5 measured 1 hr post dose on day 5 by HPLC-MS analysis. The conditions noted are these: in vivo. Type of data set: ADME, organism-based, Adipose tissue. A digest of the protocol: (§1)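 Mice received CMPF 6 mg/kg intraperitoneally for three days, then 1:1 labeled/unlabeled CMPF mixtures on days four and five. On day five they were euthanized 1 h post-dose, and plasma, adipose, muscle and liver were collected. Samples were analysed by HPLC-MS, with MS/MS of product ions. Metabolites were identified by the distinctive isotope patterns from the 1:1 label mixture.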

Data set [4] can be described thus: Drug metabolism in CD1 mouse adipose assessed as loss of C2 carboxyl during fragmentation at 6 mg/kg, ip dosed once daily for 3 days followed by dosing of 1:1 mixtures of 2-(2-(Carboxy-13C)ethyl)-4-methyl-5-propylfuran-3-carboxylic-2-13C Acid and test compound on day 4 and 5 measured 1 hr post dose on day 5 by HPLC-MS analysis. Type of data set: ADME, organism-based, Adipose tissue. To be noted: in vivo. A digest of the protocol:
as §1

A further data set has as its system Plasma. Put plainly: Drug metabolism in CD1 mouse plasma assessed as glucuronide conjugate formation at 6 mg/kg, ip dosed once daily for 3 days followed by dosing of 1:1 mixtures of 2-(2-Carboxyethyl)-4-methyl-5-(1-propyl-1-13C)furan-3-carboxylic Acid and test compound on day 4 and 5 measured 1 hr post dose on day 5 by HPLC-MS analysis. To be noted: in vivo. Format: ADME, organism-based. A digest of the protocol:
(§2)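 CMPF given 6 mg/kg i.p. once daily for three days. On days four and five, 1:1 mixtures of stable-isotope-labelled and unlabelled CMPF were dosed. Mice were killed 1 h after the day-five dose. Plasma, adipose, muscle and liver were collected and analysed by HPLC-MS (MS/MS for product ions). Metabolites were identified by their distinctive isotope patterns from the labelled/unlabelled mixture.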

Data set [5] is described as follows: Drug metabolism in CD1 mouse muscle assessed as oxidative metabolites formation at 6 mg/kg, ip dosed once daily for 3 days followed by dosing of 1:1 mixtures of 2-(2-Carboxyethyl)-4-methyl-5-propyl-(3-13C-furan)-3-13Ccarboxylateand test compound on day 4 and 5 measured 1 hr post dose on day 5 by HPLC-MS analysis. To be noted: in vivo. Type of data set: ADME, organism-based, Muscle tissue. Summed up:
as §2

Data set [6] can be described thus: Effect on insulin content in KCl-stimulated mouse pancreatic islet at 200 uM incubated for 24 hrs followed by KCl stimulation for 20 mins by HTRF assay. Type of data set: ADME, cell-based. Summed up:
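Mouse islets treated with compounds at 200 µM. Insulin secretion was then measured under low- and high-glucose GSIS conditions and under KCl stimulation, and intracellular insulin content was measured. Mean of n = 4-5 experiments with SEM.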
A general note: Time-resolved FRET reads energy transfer from a long-lived donor to a nearby acceptor.

Usually clearance stands for a measure of how efficiently the substance is removed, as volume per time. The compound `CCCc1oc(CCC(=O)O)c(C(=O)O)c1C` gave a C0 in data set [1] of 200 to 250 µM. Moreover, the clearance in data set [2] amounted to 0.66 mL/min/kg. The Drug metabolism result in data set [3] was “Metabolite_Detected”; in data set [4], “Metabolite_Detected”; in the data set on Plasma, “Metabolite_Detected”; in data set [5], “Metabolite_Notdetected”. In addition, the Activity result in data set [6] is recorded as “Non-Toxic”.
